From publication PMC6560633 (Journal of the American Chemical Society, 2018)
Read-outs that look alike come from different tables or passages of the source.

Experiments:
[1] = Kinetic inertness: La^3+ transmetalation challenge of Ba–L complexes, UV-vis; type: physicochemical; conditions: 1000 equiv of La^3+, RT, pH 7.3
[2] = Stability of Ba^2+ complexes in the presence of hydroxyapatite, GFAAS; type: physicochemical; conditions: HAP suspension, pH 7.6 buffer, after 20 h; 1.1 equiv L, 1.0 equiv Ba^2+
[3] = Stability constants of Sr^2+ complexes by pH-potentiometry; type: binding; conditions: I = 0.1 M KCl; for log KʹSr (conditional stability constant): pH 7.4, 25 °C; for pSr: −log [M^2+]free, [M^2+] = 10^−6 M, [L] = 10^−5 M, pH 7.4
[4] = cited from earlier work
[5] = cited from earlier work; for log KSrHL: protonation constant of the Sr^2+ complex
[6] = Stability constants of Ba^2+ complexes by pH-potentiometry; type: binding; conditions: for selectivity for Ba^2+ over Ca^2+ (ratio of pM values) / selectivity for Ba^2+ over Sr^2+ (ratio of pM values) / pBa / major species present in solution of Ba^2+ and ligand: pH 7.4; for log KʹBa (conditional stability constant): pH 7.4, 25 °C; for log KʹBa (conditional stability constant) / pBa / log KBaL / major species present in solution of Ba^2+ and ligand / log KBaH2L / log KBaHL: I = 0.1 M KCl; for pBa: −log [M^2+]free, [M^2+] = 10^−6 M, [L] = 10^−5 M; for pBa / log KBaL / major species present in solution of Ba^2+ and ligand / log KBaH2L / log KBaHL: 25 °C; for major species present in solution of Ba^2+ and ligand: [Ba^2+]tot = [L]tot = 1.0 mM; for log KBaH2L / log KBaHL: protonation constant of the Ba^2+ complex
[7] = Stability constants of Ca^2+ complexes by pH-potentiometry; type: binding; conditions: I = 0.1 M KCl; for log KʹCa (conditional stability constant): pH 7.4, 25 °C; for pCa: −log [M^2+]free, [M^2+] = 10^−6 M, [L] = 10^−5 M, pH 7.4; for pCa / log KCaL / log KCaHL: 25 °C; for log KCaHL: protonation constant of the Ca^2+ complex
[8] = I = 0.1 M KCl, cited from earlier work
[9] = Dissolution of BaSO4 suspension by ligand, GFAAS
How it was run: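 BaSO4 was formed in pH 8 NaHCO3 from Ba(NO3)2 (4.53 mM) and excess Na2SO4 (13.48 mM), then ligand (5 mM) was added at RT. Dissolved barium was measured by GFAAS after 10, 20 and 30 min. A second series used pH 11 […] buffer and was sampled at 5 and 30 min. Results are reported as percent of BaSO4 dissolved.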

[10] = cited from earlier work; for log KCaHL: protonation constant of the Ca^2+ complex
[11] = Dissolution of crude barite ore in columns, ligand efficiency by GFAAS; conditions: barite 3 g, soak 1 h
[12] = Ligand protonation constants by pH-potentiometric titration; type: physicochemical; conditions: for log Ka1 / log Ka2 / log Ka3 / log Ka4: 25 °C, I = 0.1 M KCl; for existence of fully deprotonated ligand in solution: speciation
How it was run: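 Protonation constants came from pH-potentiometric titration at 25 °C in 0.1 M KCl. The fraction of each protonated or deprotonated ligand species in solution was calculated from the fitted constants using species distribution diagrams. Overall ligand basicity was taken as the sum of the log Ka values.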

[13] = pH 8 NaHCO3, RT, ligand 5 mM, 30 min
[14] = protonation constant of the Sr^2+ complex, 25 °C
[15] = I = 0.1 M KNO3, bracketed value

Compound | log KʹSr (conditional stability constant) [3] | log KʹBa (conditional stability constant) [6] | log KʹCa (conditional stability constant) [7] | log KSrL ([3]; 25 °C) | log KSrHL [3, 14] | overall basicity (sum of log Ka values) [12] | log Ka1 [12] | log Ka2 [12] | log Ka3 [12] | log Ka4 [12] | log KBaL [6] | major species present in solution of Ba^2+ and ligand [6] | log KBaH2L [6] | log KBaHL [6] | pSr ([3]; 25 °C) | selectivity for Ba^2+ over Ca^2+ (ratio of pM values) [6] | selectivity for Ba^2+ over Sr^2+ (ratio of pM values) [6] | pBa [6] | pCa [7] | BaSO4 dissolved [9, 13] | also measured
O=C([O-])c1cccc(CN2CCOCCOCCN(Cc3cccc(C(=O)[O-])n3)CCOCCOCC2)n1.[Ba+2] [Ba–macropa] | – | – | – | – | – | – | – | – | – | – | – | – | – | – | – | – | – | – | – | – | half-life (t½) of substitution of Ba^2+ with La^3+ [1]: 5.45 ± 0.20 min; Ba^2+ retained in the liquid phase (intact complex) [2]: 82%
O=C(O)CN(CCN(CC(=O)O)CC(=O)O)CCN(CC(=O)O)CC(=O)O [DTPA, reference compound] | 5.53 | 4.63 | 7.63 | – | – | – | – | – | – | – | – | – | – | – | 6.61 | < 1 fold | < 1 fold | 6.15 | 8.59 | 40% | ligand efficiency (percent of ligand saturated with Ba^2+) ([11]; pH 8, ~48 mM ligand): 2%; ligand efficiency (percent of ligand saturated with Ba^2+) ([11]; pH 11, ~48 mM ligand): 17%; log KBaL [4]: 8.78; log KBaHL ([4]; protonation constant of the Ba^2+ complex): 5.34; log KSrL [5]: 9.68; log KSrHL [5]: 5.4; log Ka1 [8]: 10.34; log Ka2 [8]: 8.59; log Ka3 [8]: 4.25; log Ka4 [8]: 2.71; log Ka5 [8]: 2.18; BaSO4 dissolved ([9]; pH 11 NaCO3 buffer, 5 min): nearly all; log KCaL ([10]; I = 0.1 M KCl): 11.77; log KCaHL [10]: 6.10
O=C(O)c1cccc(CN2CCOCCOCCN(Cc3cccc(C(=O)O)n3)CCOCCOCC2)n1 [macropa] | 9.07 | 10.74 | 5.42 | 9.442(4) | 3.35(8) | 19.99 | 7.41 | 6.899 | 3.23(1) | 2.45(5) | 11.11(4) | ML species | 2.49(7) | 3.76(2) | 10.02 | 1.79 fold | 1.17 fold | 11.69 | 6.54 | complete dissolution | ligand efficiency (percent of ligand saturated with Ba^2+) ([11]; pH 8, ~48 mM ligand): 40%; ligand efficiency (percent of ligand saturated with Ba^2+) ([11]; pH 11, ~48 mM ligand): 40%; log Ka1 ([12]; listed as macropa^2−): 7.41(1); log Ka2 ([12]; listed as macropa^2−): 6.899(3); fraction of ligand fully deprotonated (L^2–) ([12]; pH 7.4): 43%; log KSrL [5, 15]: 9.57; Ba^2+ bound by ligand ([6]; pH 4.0): 90%; Ba^2+ complexed by ligand ([6]; pH 5.1): 99%; log KCaL [7]: 5.79(1); log Ka1 ([8]; parenthetic value): 7.41; log Ka2 ([8]; parenthetic value): 6.85; log Ka3 ([8]; parenthetic value): 3.32; log Ka4 ([8]; parenthetic value): 2.36; log Ka5 ([8]; parenthetic value): (1.69); BaSO4 dissolved ([9]; pH 8 NaHCO3, RT, ligand 5 mM, 10 min): 78%; BaSO4 dissolved ([9]; pH 11 NaCO3 buffer, 5 min): > 95%; log KCaL [10, 15]: 5.25

Continued, in another order:

log KʹSr (conditional stability constant) [3] | log KʹBa (conditional stability constant) [6] | log KʹCa (conditional stability constant) [7] | log KSrL ([3]; 25 °C) | log KSrHL [3, 14] | overall basicity (sum of log Ka values) [12] | log Ka1 [12] | log Ka2 [12] | log Ka3 [12] | log Ka4 [12] | log KBaL [6] | major species present in solution of Ba^2+ and ligand [6] | log KBaH2L [6] | log KBaHL [6] | Compound | pSr ([3]; 25 °C) | selectivity for Ba^2+ over Ca^2+ (ratio of pM values) [6] | selectivity for Ba^2+ over Sr^2+ (ratio of pM values) [6] | pBa [6] | pCa [7] | BaSO4 dissolved [9, 13] | also measured
8.35 | 5.72 | 10.34 | – | – | – | – | – | – | – | – | – | – | – | O=C(O)CN1CCN(CC(=O)O)CCN(CC(=O)O)CCN(CC(=O)O)CC1 [DOTA, reference compound] | 9.30 | < 1 fold | < 1 fold | 6.76 | 11.29 | 40% | log KBaL ([4]; I = 0.1 M KCl): 11.75; log KSrHL ([5]; I = 0.1 M KCl): 4.52; log Ka1 [8]: 11.14; log Ka2 [8]: 9.69; log Ka3 [8]: 4.85; log Ka4 [8]: 3.95; BaSO4 dissolved ([9]; pH 11 NaCO3 buffer, 30 min): 75%; log KCaHL ([10]; I = 0.1 M KCl): 3.60
7.54 | 10.05 | 3.94 | 9.19(5) | 8.92(2) | 27.69 | 10.33 | 7.15 | 6.97 | 3.24(4) | 10.87(2) | MHL species | 3.28(2) | 9.76(2) | O=C(O)c1cccc(CN2CCOCCOCCN(Cc3ccc4cccc(O)c4n3)CCOCCOCC2)n1 [macropaquin] | 8.50 | – | – | 11.01 | 6.04 | 95% | log Ka1 ([12]; listed as macropaquin^2−): 10.33(4); log Ka2 ([12]; listed as macropaquin^2−): 7.15(3); log Ka3 ([12]; listed as macropaquin^2−): 6.97(2); fraction of ligand as monoprotonated species HL^– ([12]; pH 7.4): 56%; existence of fully deprotonated ligand in solution [12]: do not exist in solution below pH 8; log KCaL [7]: 5.90(4); log KCaHL [7]: 8.59(2)
5.64 | 8.76 | 3.19 | 8.62(2) | 8.34(4) | 32.14 | 9.34 | 9.43 | 6.75 | 6.62 | 10.44(6) | MH2L species | 7.80(2) | 9.24(7) | O=S(=O)(O)c1ccc(O)c2nc(CN3CCOCCOCCN(Cc4ccc5c(S(=O)(=O)O)ccc(O)c5n4)CCOCCOCC3)ccc12 [macroquin–SO3] | 6.70 | – | – | 9.72 | 6.01 | – | log KSrH2L [3, 14]: 6.920(3); log Ka1 ([12]; listed as macroquin–SO3^4−): 9.34(4); log Ka2 ([12]; listed as macroquin–SO3^4−): 9.43(1); log Ka3 ([12]; listed as macroquin–SO3^4−): 6.75(4); log Ka4 ([12]; listed as macroquin–SO3^4−): 6.62(4); fraction of ligand as H2L^2– ([12]; pH 7.4): 78%; existence of fully deprotonated ligand in solution [12]: do not exist in solution below pH 8; log KCaL [7]: 6.04(8); log KCaHL [7]: 8.60(4)
